PMC2638640 (Toxicological Sciences, 2008)

How the values were obtained:
[1] = Rate constants for reaction of type 2 alkenes with cysteine sulfhydryl groups; type: physicochemical; details: second-order rate of reaction with L-cysteine at pH 7.4
Summary of the method: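 L-Cysteine was incubated with molar excess of test alkene at pH 7.4 or 8.8, with remaining sulfhydryl measured over time by DTNB absorbance. Pseudo-first-order constants (k1) came from these plots, then second-order constants (k2). Thiolate-corrected constants via log(k k2) = log k2 + pKa – pH, taking sulfhydryl pKa 8.5; n = 4–6 at pH 7.4.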

[2] = test system: total free sulfhydryl content in synaptosomes; assay: Loss of free sulfhydryl groups in synaptosomes; type: biochemical, rat; details: nonconjugated analogs, striatal synaptosomes
Summary of the method: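 Rat striatal synaptosomes (200 μg protein) were incubated 15 min with graded concentrations of test compound or control buffer, then solubilized in 1% SDS. DTNB (3mM) added; after 5 min equilibration at 25°C, absorbance read at 412 nm against a no-DTNB blank. Free thiol calculated from the extinction coefficient 1.36 × 10^4/M/cm; n = 4–6.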

[3] = test system: ^3H-DA transport in striatal synaptic vesicles; assay: Inhibition of vesicular ^3H-DA transport; type: biochemical, rat; details: nonconjugated analogs, data not shown
Summary of the method: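 Rat striatal synaptic vesicles (P5 pellet after osmotic shock of crude synaptosomes), 3 μg protein, were exposed 15 min to graded concentrations of test compound or assay buffer. They were then incubated 3 min at 30°C with Mg2+-ATP (2mM) and 0.30μM 3H-DA. Reaction stopped with cold buffer, followed by rapid filtration and scintillation counting. Nonspecific uptake: 4°C without Mg2+-ATP. IC50 (95% CI) by nonlinear regression; n = 3–5.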

[4] = test system: membrane ^3H-DA transport in striatal synaptosomes; assay: Inhibition of synaptosomal membrane ^3H-DA transport; type: biochemical, rat; details: for effect on synaptosomal uptake: nonconjugated analogs, striatal synaptosomes; for effect of nucleophile on in vitro neurotoxicity of HNE: nucleophile 500μM, HNE-exposed striatal synaptosomes
Summary of the method: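 Striatal synaptosomes from adult male Sprague-Dawley rats (Percoll gradient, 15%/23% interface), 10 μg protein, were exposed 15 min at 30°C to graded concentrations of test compound or Krebs-HEPES buffer. Samples were washed, filter-trapped and superfused 3 min with 0.30μM 3H-DA. Uptake measured ± Na+ (choline substitution), by scintillation. IC50 (95% CI) by nonlinear regression; n = 4–6.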

[5] = ref Doorn and Petersen, 2002, 2003; cited from earlier work

## C=CC=O [Acrolein, acrolein]
[1]
  Log k2 (pH = 7.4): 2.596

## C=CCO [Allyl alcohol, allyl alcohol]
[2]
  effect on synaptosomal sulfhydryl content: did not affect
[3]
  effect on vesicular uptake: did not affect vesicular uptake
[4]
  effect on synaptosomal uptake: did not affect

## CCCCCC(O)C=CC=O (stereo not drawn) [HNE, 4-Hydroxy-2-nonenal]
[1]
  Log k2 (pH = 7.4): 0.938
[5]
  second-order rate constant k2 (mean ± SD), Cys toward HNE: 1.33 ± 0.083 M^∧(−1)s^∧(−1)
  second-order rate constant k2 (mean ± SD), His toward HNE: 2.14 ± 0.312 × 10^−3 M^∧(−1)s^∧(−1)
  second-order rate constant k2 (mean ± SD), Lys toward HNE: 1.33 ± 0.050 × 10^−3 M^∧(−1)s^∧(−1)

## C=CC(C)=O [MVK, methyl vinyl ketone]
[1]
  Log k2 (pH = 7.4): 2.048

## CC(=O)N[C@@H](CS)C(=O)O [NAC, N-acetyl-L-cysteine]
[4]
  effect of nucleophile on in vitro neurotoxicity of HNE: significantly reduced HNE neurotoxicity

## CC(=O)N[C@@H](CCCCN)C(=O)O [NAL, N-acetyl-L-lysine]
[4]
  effect of nucleophile on in vitro neurotoxicity of HNE: neither NAL nor carnosine affected the in vitro neurotoxicity of HNE

## CCC=O [Propanal, propanal]
[2]
  effect on synaptosomal sulfhydryl content: did not affect
[3]
  effect on vesicular uptake: did not affect vesicular uptake
[4]
  effect on synaptosomal uptake: did not affect

## NCCC(=O)N[C@@H](Cc1cnc[nH]1)C(=O)O [carnosine, β-alanyl-L-histidine]
[4]
  effect of nucleophile on in vitro neurotoxicity of HNE: neither NAL nor carnosine affected the in vitro neurotoxicity of HNE
